Results: ChEMBL document CHEMBL2062463 (Bioorg Med Chem Lett, 2012)

What was measured:
HT-29 = experiment: Antiproliferative activity against human HT-29 cells expressing VEGFR after 72 hrs by MTT assay; format: functional, cell-based; conditions: HT-29, 72 h
Outline: (§1)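 MTT reduction by mitochondrial enzyme as viability read-out in primary endothelial HAEC and cancer HT29 cells. IC50 is the concentration giving 50% inhibition of proliferation, taken from dose-response curves of percent proliferation plotted against compound concentration.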

[1] = molecular target: Vascular endothelial growth factor receptor 2 (Homo sapiens, UniProt P35968); experiment: Competitive inhibition of VEGFR2 by qPCR method
[2] = Antiproliferative activity against human HAEC cells expressing VEGFR after 72 hrs by MTT assay; format: functional, cell-based; outline: as §1
[3] = Lipophilicity, log D of the compound in octanol and water at pH 7.4 by shake flask method; format: physicochemical
[4] = Protein binding in human serum by HPLC analysis; format: ADME, cell-free; conditions: read-out: PB (converted)
Outline: (§2)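 [125I]-labelled compound incubated in fresh human serum at 4 °C and 37 °C at several time intervals. Bound fraction estimated after ethanol precipitation-extraction of proteins. Supernatant analysed by HPLC for intact radiolabelled compound.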

[5] = Chemical stability of the compound in 1% tween-20 up to 24 hrs in dark; format: physicochemical
Outline: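 Radiolabelled [125I] compound held in saline containing 1% Tween-20 at 37 °C in the dark for up to 24 h. Radiochemical stability checked over that period.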

Serum = experiment: Stability in human serum by HPLC analysis; format: ADME, cell-free; outline: as §2

Sequence of Vascular endothelial growth factor receptor 2 (P35968 whole entry): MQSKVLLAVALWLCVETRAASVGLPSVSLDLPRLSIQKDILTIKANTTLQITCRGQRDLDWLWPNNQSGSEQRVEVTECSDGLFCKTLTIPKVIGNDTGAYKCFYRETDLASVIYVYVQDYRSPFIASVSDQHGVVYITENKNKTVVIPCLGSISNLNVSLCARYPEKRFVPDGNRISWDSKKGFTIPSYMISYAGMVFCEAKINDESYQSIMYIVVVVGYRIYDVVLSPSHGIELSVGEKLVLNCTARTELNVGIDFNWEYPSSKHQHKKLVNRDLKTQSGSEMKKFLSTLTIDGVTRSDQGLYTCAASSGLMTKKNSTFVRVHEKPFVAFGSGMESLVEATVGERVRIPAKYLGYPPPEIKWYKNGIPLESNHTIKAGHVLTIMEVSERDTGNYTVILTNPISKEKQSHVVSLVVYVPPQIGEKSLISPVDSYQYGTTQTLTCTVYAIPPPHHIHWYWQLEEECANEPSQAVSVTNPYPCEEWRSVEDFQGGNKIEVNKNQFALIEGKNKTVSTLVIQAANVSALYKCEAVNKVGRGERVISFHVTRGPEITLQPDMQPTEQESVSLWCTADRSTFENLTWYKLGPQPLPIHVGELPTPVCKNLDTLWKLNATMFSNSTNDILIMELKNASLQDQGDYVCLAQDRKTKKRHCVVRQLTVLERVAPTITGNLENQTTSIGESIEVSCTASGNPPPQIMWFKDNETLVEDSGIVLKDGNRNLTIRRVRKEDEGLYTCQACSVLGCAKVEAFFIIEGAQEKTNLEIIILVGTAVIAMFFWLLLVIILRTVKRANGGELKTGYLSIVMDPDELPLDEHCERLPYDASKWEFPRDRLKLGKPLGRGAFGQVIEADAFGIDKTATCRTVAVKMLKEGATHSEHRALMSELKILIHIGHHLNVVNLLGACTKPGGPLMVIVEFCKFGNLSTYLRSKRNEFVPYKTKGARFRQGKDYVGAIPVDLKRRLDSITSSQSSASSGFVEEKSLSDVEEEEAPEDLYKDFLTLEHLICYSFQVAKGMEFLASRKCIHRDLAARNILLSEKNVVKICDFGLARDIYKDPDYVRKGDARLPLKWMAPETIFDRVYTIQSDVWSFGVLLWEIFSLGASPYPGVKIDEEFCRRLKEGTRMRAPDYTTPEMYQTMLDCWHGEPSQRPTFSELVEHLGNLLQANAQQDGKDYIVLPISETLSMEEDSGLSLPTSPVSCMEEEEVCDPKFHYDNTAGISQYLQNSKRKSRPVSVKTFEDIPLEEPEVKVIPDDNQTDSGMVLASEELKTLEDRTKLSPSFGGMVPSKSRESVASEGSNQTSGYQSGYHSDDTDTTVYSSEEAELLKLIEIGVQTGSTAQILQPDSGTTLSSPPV

Row | IC50 (HT-29) [nM] | Kd [1] [nM] | logD [3] | fraction unbound [4] | Stability [5] | Stability (Serum) | Compound | IC50 [2] [nM]
1 | 1810 | 16 | – | – | – | – | CCN(CC)CCNC(=O)c1c(C)[nH]c(/C=C2\C(=O)Nc3ccc(I)cc32)c1C | 1120
2 | – | – | 2.25 | 0.95 | Stable | Stable | CCN(CC)CCNC(=O)c1c(C)[nH]c(/C=C2\C(=O)Nc3ccc([125I])cc32)c1C | –
3 | 330 | – | – | – | – | – | CCN(CC)CCNC(=O)c1c(C)[nH]c(/C=C2\C(=O)Nc3ccc(F)cc32)c1C [SUNITINIB] | 100
